In ChEMBL document CHEMBL2311493, “Focused pseudostatic hydrazone libraries screened by mass spectrometry binding assay: optimizing affinities toward γ-aminobutyric acid transporter 1” (J Med Chem, 2013):

What was measured:
[1] = biological target: Sodium- and chloride-dependent GABA transporter 1 (Mus musculus) (UniProt P31648); experiment: Binding affinity to mouse GAT1 expressed in HEK293 cells membranes assessed as remaining [2H10]NO711 binding level at 10 uM using LC-ESI-MS/MS analysis by [2H10]NO711 binding inhibition assay; format: cell membranes
How it was run: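 Membranes from HEK293 cells stably expressing mGAT1, ~0.1 mg/mL protein, in pH 7.1 phosphate buffer with 1 M NaCl and 1% DMSO final. A single aldehyde (10 μM) and hydrazine 10 (100 μM) were incubated 4 h at 37 °C with the target to form the hydrazone. NO711 marker (20 nM) was then added for 40 min. Bound marker was recovered by filtration, 1 M NaCl washes and MeOH elution, then quantified by LC-ESI-MS/MS against [²H₁₀]NO711 internal standard. Result is % remaining specific binding, n = 4.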

[2] = biological target: T1, Sodium- and chloride-dependent GABA transporter 1 (Mus musculus, UniProt P31648); experiment: Binding affinity to mouse GAT1 expressed in HEK293 cells membranes using LC-ESI-MS/MS analysis by [2H10]NO711 binding inhibition assay; format: cell membranes
How it was run: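 Full competition with NO711 marker (20 nM) on mGAT1 HEK293 membranes in pH 7.1 phosphate buffer containing 1 M NaCl. Eight competitor concentrations, triplicate points. Bound marker was quantified by LC-ESI-MS/MS. Specific binding is total minus nonspecific. IC50 came from a one-site nonlinear fit and was converted to Ki by Cheng–Prusoff. pKi is mean ± SEM of at least three experiments.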

[3] = biological target: T1, Sodium- and chloride-dependent GABA transporter 1; experiment: Inhibition of [3H]GABA uptake at mouse GAT1 expressed in HEK293 cells after 25 mins by scintillation counting analysis; format: cell-based

| Activity [1] | IC50 ([3]; read-out: pIC50 (converted)) | Ki [2] | SMILES | further results |
| --- | --- | --- | --- | --- |
| > 10% | – | – | COc1ccc(-c2ccccc2/C=N/NCCN2CCCC(C(=O)O)C2)cc1 (stereo not given) | – |
| 35% | – | – | O=Cc1ccccc1-c1c(F)cc(F)cc1F | IC50 [2]: 10000 nM |
| < 5% | 998 nM | 131 nM | O=C(O)C1CCCN(CCN/N=C/c2ccccc2-c2c(F)cccc2F)C1 (stereo not given) | – |
| 82% | – | – | O=Cc1ccccc1-c1ccc(F)c(F)c1 | – |
| < 5% | 2250 nM | 443 nM | COc1cccc(F)c1-c1ccccc1/C=N/NCCN1CCCC(C(=O)O)C1 (stereo not given) | – |
| 79% | – | – | O=Cc1ccccc1-c1ccc(Cl)cc1 | – |
| < 5% | 292 nM | 14.6 nM | O=C(O)C1CCCN(CCN/N=C/c2ccccc2-c2ccc(F)cc2Cl)C1 (stereo not given) | – |
| 8.2% | 2870 nM | 590 nM | O=C(O)C1CCCN(CCN/N=C/c2ccccc2-c2cccs2)C1 (stereo not given) | – |
| 81% | – | – | O=Cc1ccccc1-c1ccccc1-c1ccccc1 | – |
| > 10% | – | – | O=C(O)C1CCCN(CCN/N=C/c2ccccc2-c2cccc(-c3ccccc3)c2)C1 (stereo not given) | – |
| < 5% | 1500 nM | 204 nM | O=C(O)C1CCCN(CCN/N=C/c2ccccc2-c2cccc(F)c2F)C1 (stereo not given) | – |
| 81% | – | – | O=Cc1ccccc1-c1ccc(C(F)(F)F)cc1C(F)(F)F | – |
| 81% | – | – | O=Cc1ccccc1-c1cc(F)cc(F)c1 | – |
| < 5% | 61.2 nM | 8.05 nM | O=C(O)C1CCCN(CCN/N=C/c2ccccc2-c2ccc(Cl)cc2Cl)C1 (stereo not given) | – |
| < 5% | 129 nM | 35.6 nM | O=C(O)C1CCCN(CCN/N=C/c2ccccc2-c2ccc(F)cc2F)C1 (stereo not given) | – |
| > 10% | – | – | O=C(O)C1CCCN(CCN/N=C/c2ccccc2-c2ccc(-c3ccccc3)cc2)C1 (stereo not given) | – |
| < 5% | 255 nM | 30.6 nM | O=C(O)C1CCCN(CCN/N=C/c2ccccc2-c2c(F)cc(F)cc2F)C1 (stereo not given) | – |
| – | – | – | O=C(O)C1=CCCNC1 [GUVACINE] | IC50 ([3]; read-out: IC50): 14000 nM |
| 91% | – | – | COc1cccc(-c2ccccc2C=O)c1 | – |
| 85% | – | – | O=Cc1ccccc1-c1ccc(Cl)cc1Cl | – |
| > 10% | – | – | O=C(O)C1CCCN(CCN/N=C/c2ccccc2-c2cc(F)cc(F)c2)C1 (stereo not given) | – |
| – | – | – | O=C(O)[C@@H]1CCCN(CCOCCC(c2ccccc2)c2ccccc2)C1 | IC50 ([3]; read-out: IC50): 55 nM |

| Activity [1] | IC50 ([3]; read-out: pIC50 (converted)) | Ki [2] | SMILES | further results |
| --- | --- | --- | --- | --- |
| < 5% | 1960 nM | 234 nM | O=C(O)C1CCCN(CCN/N=C/c2cc(F)ccc2-c2ccc(Cl)cc2)C1 (stereo not given) | – |
| 91% | – | – | Cc1ccc(-c2ccccc2C=O)cc1 | – |
| – | – | – | Cc1ccsc1C(=CCCN1CCC[C@@H](C(=O)O)C1)c1sccc1C [TIAGABINE] | IC50 ([3]; read-out: IC50): 70 nM |
| 81% | – | – | O=Cc1ccccc1-c1ccc(-c2ccccc2)cc1 | – |
| 81% | – | – | O=Cc1ccccc1-c1cc(F)ccc1F | – |
| 79% | – | – | O=Cc1ccccc1-c1cccc(Cl)c1 | – |
| 91% | – | – | Cc1cccc(-c2ccccc2C=O)c1 | – |
| 88% | – | – | COc1cccc(F)c1-c1ccccc1C=O | – |
| < 5% | 3320 nM | 625 nM | O=C(O)C1CCCN(CCN/N=C/c2ccccc2-c2ccc(F)c(F)c2)C1 (stereo not given) | – |
| < 5% | 7350 nM | 760 nM | COc1cc(F)ccc1-c1ccccc1/C=N/NCCN1CCCC(C(=O)O)C1 (stereo not given) | – |
| 79% | – | – | COc1ccccc1-c1ccccc1C=O | – |
| < 5% | 1790 nM | 284 nM | O=C(O)C1CCCN(CCN/N=C/c2ccccc2-c2ccc(F)cc2)C1 (stereo not given) | – |
| < 5% | 528 nM | 122 nM | O=C(O)C1CCCN(CCN/N=C/c2ccccc2-c2ccccc2F)C1 (stereo not given) | – |
| < 5% | 479 nM | 65.5 nM | O=C(O)C1CCCN(CCN/N=C/c2ccccc2-c2ccccc2Cl)C1 (stereo not given) | – |
| 81% | – | – | Cc1ccccc1-c1ccccc1C=O | – |
| > 10% | – | – | COc1cccc(-c2ccccc2/C=N/NCCN2CCCC(C(=O)O)C2)c1 (stereo not given) | – |
| 81% | – | – | O=Cc1ccccc1-c1cccc(-c2ccccc2)c1 | – |
| 16% | – | – | O=C(O)C1CCCN(CCN/N=C/c2ccccc2-c2cccc(F)c2)C1 (stereo not given) | – |
| > 10% | – | – | O=C(O)C1CCCN(CCN/N=C/c2c(F)cccc2-c2ccccc2)C1 (stereo not given) | – |
| – | 3990 nM | 313 nM | O=C(O)C1CCCN(CCC/C=C/c2ccccc2-c2ccc(F)cc2Cl)C1 (stereo not given) | – |
| – | – | – | O=C(O)[C@@H]1CCCN(CCOCCc2ccccc2-c2ccccc2)C1 | IC50 ([3]; read-out: IC50): 111 nM |
| < 5% | – | – | O=C(O)C1=CCCN(CCON=C(c2ccccc2)c2ccccc2)C1 | IC50 ([3]; read-out: IC50): 40 nM; IC50 [2]: ≤ 530 nM |

| Activity [1] | IC50 ([3]; read-out: pIC50 (converted)) | Ki [2] | SMILES | further results |
| --- | --- | --- | --- | --- |
| > 10% | – | – | COc1ccc(F)cc1-c1ccccc1/C=N/NCCN1CCCC(C(=O)O)C1 (stereo not given) | – |
| 13% | – | – | O=C(O)C1CCCN(CCN/N=C/c2cc(F)ccc2-c2ccccc2)C1 (stereo not given) | – |
| 35% | – | – | O=Cc1cc(F)ccc1-c1ccccc1F | – |
| 85% | – | – | O=Cc1c(F)cccc1-c1ccccc1 | – |
| 91% | – | – | COc1ccc(-c2ccccc2C=O)cc1 | – |
| 35% | – | – | O=Cc1cc(F)ccc1-c1ccccc1Cl | – |
| 82% | – | – | O=Cc1ccccc1-c1ccccc1F | – |
| 81% | – | – | O=Cc1ccccc1-c1cccc(F)c1F | – |
| 10% | 3400 nM | 473 nM | Cc1ccc(-c2ccccc2/C=N/NCCN2CCCC(C(=O)O)C2)cc1 (stereo not given) | – |
| – | 3560 nM | 834 nM | O=C(O)C1CCCN(CCC/C=C/c2ccccc2-c2ccccc2Cl)C1 (stereo not given) | – |
| < 5% | 1230 nM | 104 nM | O=C(O)C1CCCN(CCN/N=C/c2cc(F)ccc2-c2ccccc2Cl)C1 (stereo not given) | – |
| < 5% | 1730 nM | 264 nM | O=C(O)C1CCCN(CCN/N=C/c2cc(F)ccc2-c2ccccc2F)C1 (stereo not given) | – |
| 81% | – | – | O=Cc1ccccc1-c1ccc(F)cc1Cl | – |
| – | 3330 nM | 647 nM | O=C(O)C1CCCN(CCC/C=C/c2ccccc2-c2ccccc2F)C1 (stereo not given) | – |
| > 10% | – | – | O=C(O)C1CCCN(CCN/N=C/c2cccc(-c3ccccc3)c2)C1 (stereo not given) | – |
| 81% | – | – | O=Cc1cc(F)ccc1-c1ccc(Cl)cc1 | – |
| > 10% | – | – | O=C(O)C1CCCN(CCN/N=C/c2ccccc2-c2ccccc2-c2ccccc2)C1 (stereo not given) | – |
| 81% | – | – | O=Cc1ccccc1-c1ccc(F)cc1F | – |
| < 5% | 1560 nM | 216 nM | Cc1ccccc1-c1ccccc1/C=N/NCCN1CCCC(C(=O)O)C1 (stereo not given) | – |
| 85% | – | – | O=Cc1cc(F)ccc1-c1ccccc1 | – |
| > 10% | – | – | O=C(O)C1CCCN(CCN/N=C/c2ccccc2-c2cccc(Cl)c2)C1 (stereo not given) | – |
| 82% | – | – | O=Cc1ccccc1-c1ccc(F)cc1 | – |

| Activity [1] | IC50 ([3]; read-out: pIC50 (converted)) | Ki [2] | SMILES | further results |
| --- | --- | --- | --- | --- |
| 88% | – | – | O=Cc1cccc(-c2ccccc2)c1 | – |
| < 5% | 2820 nM | 170 nM | O=C(O)C1CCCN(CCN/N=C/c2ccccc2-c2ccc(C(F)(F)F)cc2C(F)(F)F)C1 (stereo not given) | – |
| 19% | – | – | COc1ccccc1-c1ccccc1/C=N/NCCN1CCCC(C(=O)O)C1 (stereo not given) | – |
| 88% | – | – | COc1ccc(F)cc1-c1ccccc1C=O | – |
| 79% | – | – | O=Cc1ccccc1-c1ccccc1Cl | – |
| – | 2840 nM | 592 nM | O=C(O)C1CCCN(CCC/C=C/c2ccccc2-c2ccc(F)cc2F)C1 (stereo not given) | – |
| 85% | – | – | O=Cc1ccccc1-c1ccc(Cl)cc1F | – |
| < 5% | 4920 nM | 652 nM | O=C(O)C1CCCN(CCN/N=C/c2ccccc2-c2ccccc2)C1 (stereo not given) | – |
| 88% | – | – | COc1cc(F)ccc1-c1ccccc1C=O | – |
| 82% | – | – | O=Cc1ccccc1-c1cccc(F)c1 | – |
| – | – | – | O=C(O)[C@@H]1CCCN(CCO/N=C(\Cc2ccccc2F)c2ccccc2F)C1 | IC50 ([3]; read-out: IC50): 80 nM |
| < 5% | 973 nM | 173 nM | O=C(O)C1CCCN(CCN/N=C/c2ccccc2-c2ccc(Cl)cc2)C1 (stereo not given) | – |
| 35% | – | – | O=Cc1ccccc1-c1c(F)cccc1F | – |
| – | – | – | O=C(O)C1CCCN(CCC=C(c2ccccc2)c2ccccc2)C1 (stereo not given) | IC50 ([3]; read-out: IC50): 130 nM |
| > 10% | – | – | Cc1cccc(-c2ccccc2/C=N/NCCN2CCCC(C(=O)O)C2)c1 (stereo not given) | – |
| > 10% | – | – | O=C(O)C1CCCN(CCN/N=C/c2ccccc2-c2cc(F)ccc2F)C1 (stereo not given) | – |
| 81% | – | – | Cc1ccc(-c2ccccc2C=O)c(C)c1 | – |
| – | 769 nM | 117 nM | O=C(O)C1CCCN(CCC/C=C/c2ccccc2-c2ccc(Cl)cc2Cl)C1 (stereo not given) | – |
| < 5% | 836 nM | 73.3 nM | Cc1ccc(-c2ccccc2/C=N/NCCN2CCCC(C(=O)O)C2)c(C)c1 (stereo not given) | – |
| < 5% | 126 nM | 24.7 nM | O=C(O)C1CCCN(CCN/N=C/c2ccccc2-c2ccc(Cl)cc2F)C1 (stereo not given) | – |
